Test results reported in ChEMBL document CHEMBL4689842, “EUbOPEN Chemogenomics Library wave 1” (2021).
Values joined by “and” are separate entries in the source; they are usually repeats but may differ in a detail not shown here. Equal entries are not always repeated.

Test system: Fibroblast
Test: Multiplex assay against human fibroblast
Assay type: toxicity, cell-based
Method in brief: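 Compound was added to live cells that had been stained at seeding with Hoechst33342, BioTracker Green Microtubule Cytoskeleton Dye, MitoTracker Red and Annexin V Alexa Fluor 680, and imaging followed on a CQ1 microscope at 37°C and 5% CO2. CellPathfinder machine-learning gating divided cells into Hoechst high-intensity objects or normal cells, normal cells into healthy, pyknosed or fragmented nuclei, and pyknosed cells into mitotic or apoptotic. Tubulin, mitochondrial-mass and membrane-permeability phenotypes are per cents of healthy-nucleus cells.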

[1] = 12 h, 1 µM, compound concentration 1 uM, replicate 1
[2] = 12 h, 1 µM, compound concentration 1 uM, replicate 2
[3] = 12 h, 10 µM, compound concentration 10 uM, replicate 1
[4] = 12 h, 10 µM, compound concentration 10 uM, replicate 2
[5] = 24 h, 1 µM, compound concentration 1 uM, replicate 1
[6] = 24 h, 1 µM, compound concentration 1 uM, replicate 2
[7] = 24 h, 10 µM, compound concentration 10 uM, replicate 1
[8] = 24 h, 10 µM, compound concentration 10 uM, replicate 2
[9] = 48 h, 1 µM, compound concentration 1 uM, replicate 1
[10] = 48 h, 1 µM, compound concentration 1 uM, replicate 2
[11] = 48 h, 10 µM, compound concentration 10 uM, replicate 1
[12] = 48 h, 10 µM, compound concentration 10 uM, replicate 2

CN(C)C(=O)C(CCN1CCC(O)(c2ccc(Cl)cc2)CC1)(c1ccccc1)c1ccccc1.Cl [LOPERAMIDE HYDROCHLORIDE]
Population Apoptotic (%) [1]: 54%
Population Fragmented Nuclei (%) [1]: 26%
Population Healthy Nuclei (%) [1]: 42%
Population Hoechst High Intensity Objects (%) [1]: 12%
Population Membrane Permeable-Phenotype (%) [1]: 19%
Population Mitochondria Different-Phenotype (%) [1]: 19%
Population Mitotic Cells (%) [1]: 45%
Population Normal (%) [1]: 87%
Population Pyknosed Nuclei (%) [1]: 31%
Population Tubulin-Different-Phenotype (%) [1]: 54%
Total Cell Count [1]: 155
Population Apoptotic (%) [2]: 25%
Population Fragmented Nuclei (%) [2]: 5%
Population Healthy Nuclei (%) [2]: 88%
Population Hoechst High Intensity Objects (%) [2]: 7%
Population Membrane Permeable-Phenotype (%) [2]: 11%
Population Mitochondria Different-Phenotype (%) [2]: 90%
Population Mitotic Cells (%) [2]: 75%
Population Normal (%) [2]: 92%
Population Pyknosed Nuclei (%) [2]: 6%
Population Tubulin-Different-Phenotype (%) [2]: 65%
Total Cell Count [2]: 55
Population Apoptotic (%) [3]: 64%
Population Fragmented Nuclei (%) [3]: 23%
Population Healthy Nuclei (%) [3]: 29%
Population Hoechst High Intensity Objects (%) [3]: 12%
Population Membrane Permeable-Phenotype (%) [3]: 0%
Population Mitochondria Different-Phenotype (%) [3]: 87%
Population Mitotic Cells (%) [3]: 35%
Population Normal (%) [3]: 87%
Population Pyknosed Nuclei (%) [3]: 46%
Population Tubulin-Different-Phenotype (%) [3]: 92%
Total Cell Count [3]: 158
Population Apoptotic (%) [4]: 82%
Population Fragmented Nuclei (%) [4]: 8%
Population Healthy Nuclei (%) [4]: 48%
Population Hoechst High Intensity Objects (%) [4]: 6%
Population Membrane Permeable-Phenotype (%) [4]: 94%
Population Mitochondria Different-Phenotype (%) [4]: 100%
Population Mitotic Cells (%) [4]: 17%
Population Normal (%) [4]: 93%
Population Pyknosed Nuclei (%) [4]: 43%
Population Tubulin-Different-Phenotype (%) [4]: 100%
Total Cell Count [4]: 64
Population Apoptotic (%) [5]: 45%
Population Fragmented Nuclei (%) [5]: 22%
Population Healthy Nuclei (%) [5]: 52%
Population Hoechst High Intensity Objects (%) [5]: 12%
Population Membrane Permeable-Phenotype (%) [5]: 19%
Population Mitochondria Different-Phenotype (%) [5]: 20%
Population Mitotic Cells (%) [5]: 54%
Population Normal (%) [5]: 87%
Population Pyknosed Nuclei (%) [5]: 25%
Population Tubulin-Different-Phenotype (%) [5]: 55%
Total Cell Count [5]: 157
Population Apoptotic (%) [6]: 53%
Population Fragmented Nuclei (%) [6]: 5%
Population Healthy Nuclei (%) [6]: 71%
Population Hoechst High Intensity Objects (%) [6]: 4%
Population Membrane Permeable-Phenotype (%) [6]: 16%
Population Mitochondria Different-Phenotype (%) [6]: 89%
Population Mitotic Cells (%) [6]: 46%
Population Normal (%) [6]: 95%
Population Pyknosed Nuclei (%) [6]: 22%
Population Tubulin-Different-Phenotype (%) [6]: 62%
Total Cell Count [6]: 68
Population Apoptotic (%) [7]: 82%
Population Fragmented Nuclei (%) [7]: 26%
Population Healthy Nuclei (%) [7]: 33%
Population Hoechst High Intensity Objects (%) [7]: 24%
Population Membrane Permeable-Phenotype (%) [7]: 7%
Population Mitochondria Different-Phenotype (%) [7]: 77%
Population Mitotic Cells (%) [7]: 17%
Population Normal (%) [7]: 75%
Population Pyknosed Nuclei (%) [7]: 39%
Population Tubulin-Different-Phenotype (%) [7]: 92%
Total Cell Count [7]: 156
Population Apoptotic (%) [8]: 98%
Population Fragmented Nuclei (%) [8]: 10%
Population Healthy Nuclei (%) [8]: 26%
Population Hoechst High Intensity Objects (%) [8]: 10%
Population Membrane Permeable-Phenotype (%) [8]: 86%
Population Mitochondria Different-Phenotype (%) [8]: 95%
Population Mitotic Cells (%) [8]: 1%
Population Normal (%) [8]: 89%
Population Pyknosed Nuclei (%) [8]: 62%
Population Tubulin-Different-Phenotype (%) [8]: 95%
Total Cell Count [8]: 70
Population Apoptotic (%) [9]: 67%
Population Fragmented Nuclei (%) [9]: 29%
Population Healthy Nuclei (%) [9]: 46%
Population Hoechst High Intensity Objects (%) [9]: 14%
Population Membrane Permeable-Phenotype (%) [9]: 8%
Population Mitochondria Different-Phenotype (%) [9]: 9%
Population Mitotic Cells (%) [9]: 32%
Population Normal (%) [9]: 85%
Population Pyknosed Nuclei (%) [9]: 23%
Population Tubulin-Different-Phenotype (%) [9]: 56%
Total Cell Count [9]: 155
Population Apoptotic (%) [10]: 75%
Population Fragmented Nuclei (%) [10]: 34%
Population Healthy Nuclei (%) [10]: 62%
Population Hoechst High Intensity Objects (%) [10]: 12%
Population Membrane Permeable-Phenotype (%) [10]: 12%
Population Mitochondria Different-Phenotype (%) [10]: 8%
Population Mitotic Cells (%) [10]: 25%
Population Normal (%) [10]: 87%
Population Pyknosed Nuclei (%) [10]: 3%
Population Tubulin-Different-Phenotype (%) [10]: 70%
Total Cell Count [10]: 137
Population Apoptotic (%) [11]: 86%
Population Fragmented Nuclei (%) [11]: 36%
Population Healthy Nuclei (%) [11]: 38%
Population Hoechst High Intensity Objects (%) [11]: 36%
Population Membrane Permeable-Phenotype (%) [11]: 2%
Population Mitochondria Different-Phenotype (%) [11]: 70%
Population Mitotic Cells (%) [11]: 13%
Population Normal (%) [11]: 63%
Population Pyknosed Nuclei (%) [11]: 25%
Population Tubulin-Different-Phenotype (%) [11]: 70%
Total Cell Count [11]: 139
Population Apoptotic (%) [12]: 90%
Population Fragmented Nuclei (%) [12]: 37%
Population Healthy Nuclei (%) [12]: 52%
Population Hoechst High Intensity Objects (%) [12]: 45%
Population Membrane Permeable-Phenotype (%) [12]: 0%
Population Mitochondria Different-Phenotype (%) [12]: 85%
Population Mitotic Cells (%) [12]: 9%
Population Normal (%) [12]: 54%
Population Pyknosed Nuclei (%) [12]: 9%
Population Tubulin-Different-Phenotype (%) [12]: 88%
Total Cell Count [12]: 214

C[C@H]1Oc2cc(cnc2N)-c2c(nn(C)c2C#N)CN(C)C(=O)c2ccc(F)cc21 [LORLATINIB]
Population Apoptotic (%) [1]: 60% and 68%
Population Fragmented Nuclei (%) [1]: 26% and 17%
Population Healthy Nuclei (%) [1]: 55% and 68%
Population Hoechst High Intensity Objects (%) [1]: 19% and 8%
Population Membrane Permeable-Phenotype (%) [1]: 20% and 11%
Population Mitochondria Different-Phenotype (%) [1]: 7% and 4%
Population Mitotic Cells (%) [1]: 40% and 31%
Population Normal (%) [1]: 80% and 91%
Population Pyknosed Nuclei (%) [1]: 17% and 14%
Total Cell Count [1]: 210 and 172
Population Apoptotic (%) [2]: 42% and 64%
Population Fragmented Nuclei (%) [2]: 63% and 54%
Population Healthy Nuclei (%) [2]: 25% and 15%
Population Hoechst High Intensity Objects (%) [2]: 34% and 31%
Population Membrane Permeable-Phenotype (%) [2]: 33% and 28%
Population Mitotic Cells (%) [2]: 57% and 35%
Population Normal (%) [2]: 65% and 68%
Population Pyknosed Nuclei (%) [2]: 11% and 30%
Population Tubulin-Different-Phenotype (%) [2]: 40% and 57%
Total Cell Count [2]: 91 and 67
Population Apoptotic (%) [5]: 55% and 64%
Population Fragmented Nuclei (%) [5]: 22% and 24%
Population Healthy Nuclei (%) [5]: 56% and 66%
Population Hoechst High Intensity Objects (%) [5]: 14% and 12%
Population Membrane Permeable-Phenotype (%) [5]: 15% and 6%
Population Mitotic Cells (%) [5]: 44% and 35%
Population Normal (%) [5]: 85% and 87%
Population Pyknosed Nuclei (%) [5]: 21%
Total Cell Count [5]: 201 and 190
Population Apoptotic (%) [6]: 57% and 40%
Population Fragmented Nuclei (%) [6]: 55% and 65%
Population Hoechst High Intensity Objects (%) [6]: 36% and 33%
Population Membrane Permeable-Phenotype (%) [6]: 33% and 20%
Population Mitochondria Different-Phenotype (%) [6]: 0% and 13%
Population Mitotic Cells (%) [6]: 42% and 60%
Population Normal (%) [6]: 63% and 66%
Population Tubulin-Different-Phenotype (%) [6]: 33% and 26%
Total Cell Count [6]: 60 and 87
